Laboratory results reported in ChEMBL document CHEMBL1828531, “Pyrazol-3-propanoic acid derivatives as novel inhibitors of leukotriene biosynthesis in human neutrophils” (Eur J Med Chem, 2011).

Columns and labels:
[1] = molecular target: T1, Polyunsaturated fatty acid 5-lipoxygenase (Homo sapiens) (UniProt P09917); assay: Inhibition of 5-Lipoxygenase in arachidonic acid-stimulated human neutrophils assessed as residual activity at 10 uM after 15 mins by HPLC analysis in presence of A23187
T1 sequence (whole entry): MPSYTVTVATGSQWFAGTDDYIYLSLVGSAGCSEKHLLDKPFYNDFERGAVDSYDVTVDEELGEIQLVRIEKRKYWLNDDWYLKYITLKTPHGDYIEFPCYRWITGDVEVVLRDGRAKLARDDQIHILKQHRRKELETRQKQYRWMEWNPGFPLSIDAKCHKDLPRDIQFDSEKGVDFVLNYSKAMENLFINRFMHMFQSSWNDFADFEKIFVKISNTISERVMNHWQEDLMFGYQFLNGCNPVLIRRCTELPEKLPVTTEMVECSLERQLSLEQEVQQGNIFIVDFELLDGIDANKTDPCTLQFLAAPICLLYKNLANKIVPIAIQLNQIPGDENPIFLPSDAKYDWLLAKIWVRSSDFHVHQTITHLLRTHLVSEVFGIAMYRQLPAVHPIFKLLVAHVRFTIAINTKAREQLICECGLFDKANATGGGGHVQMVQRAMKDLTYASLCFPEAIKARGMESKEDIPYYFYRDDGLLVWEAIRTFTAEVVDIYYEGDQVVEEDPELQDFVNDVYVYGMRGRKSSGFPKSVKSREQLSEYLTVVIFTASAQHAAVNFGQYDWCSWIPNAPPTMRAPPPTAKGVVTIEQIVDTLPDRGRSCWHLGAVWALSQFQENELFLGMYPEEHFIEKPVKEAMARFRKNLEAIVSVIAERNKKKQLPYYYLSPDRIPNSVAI
How it was run: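 Human neutrophils, 5 × 10^6/mL in PBS/glucose/1 mM CaCl2, preincubated 15 min at RT, then 2.5 µM A23187 plus 20 µM AA for 10 min at 37 °C. Methanol stop, PGB1 internal standard, HPLC of LTB4, its all-trans isomers and 5-H(p)ETE. Residual % versus 0.3% DMSO vehicle, mean ± SEM, n = 3–5. IC50 by linear interpolation from 4–5 concentrations.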

[2] = molecular target: T2, Polyunsaturated fatty acid 5-lipoxygenase (Homo sapiens, UniProt P09917); assay: Inhibition of recombinant human 5-Lipoxygenase expressed in Escherichia coli lysate after 10 mins by HPLC analysis
T2 sequence (P09917 whole entry): T1 sequence (whole entry)
How it was run: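 Human 5-LO expressed at 30 °C in E. coli MV1190 (pT3-5LO); lysate 40,000 g supernatant in PBS pH 7.4 with 1 mM EDTA. Preincubated with compound 10 min at 4 °C, warmed 30 s at 37 °C. Started with 2 mM CaCl2 plus 20 µM AA, 10 min at 37 °C. Methanol stop, HPLC. Residual % versus 0.3% DMSO vehicle, n = 3–5.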

[3] = molecular target: T3, Prostaglandin G/H synthase 2 (Homo sapiens) (UniProt P35354); assay: Inhibition of COX2-mediated 6-keto PGF1alpha production in IL1-beta stimulated human A549 cells assessed as residual activity at 10 uM after 10 mins by EIA; format: cell-based
T3 sequence (whole entry): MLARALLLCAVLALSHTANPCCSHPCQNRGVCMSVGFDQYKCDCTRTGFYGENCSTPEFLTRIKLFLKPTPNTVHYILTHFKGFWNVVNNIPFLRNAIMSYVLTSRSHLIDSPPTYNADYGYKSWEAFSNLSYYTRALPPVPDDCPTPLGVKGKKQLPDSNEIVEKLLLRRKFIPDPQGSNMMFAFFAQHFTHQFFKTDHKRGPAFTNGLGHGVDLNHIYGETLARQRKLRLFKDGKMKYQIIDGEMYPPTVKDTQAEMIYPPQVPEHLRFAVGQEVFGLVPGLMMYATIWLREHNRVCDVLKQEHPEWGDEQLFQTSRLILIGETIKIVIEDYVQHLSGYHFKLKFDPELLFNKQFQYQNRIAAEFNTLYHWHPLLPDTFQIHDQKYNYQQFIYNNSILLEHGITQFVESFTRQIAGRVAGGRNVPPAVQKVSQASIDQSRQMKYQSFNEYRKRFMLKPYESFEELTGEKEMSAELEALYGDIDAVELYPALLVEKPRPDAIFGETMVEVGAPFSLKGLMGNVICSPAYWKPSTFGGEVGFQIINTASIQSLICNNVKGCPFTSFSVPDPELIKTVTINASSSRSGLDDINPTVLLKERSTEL
How it was run: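 A549 cells stimulated with IL-1β (1 ng/ml) 72 h in DMEM with 2% FCS, trypsinized and washed. 10^6 cells/mL PBS with 1 mM CaCl2 preincubated with compound 10 min at 37 °C. 3 µM AA added for 15 min at 37 °C, stopped on ice. 6-keto PGF1α in supernatant measured by EIA.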

[4] = molecular target: Prostaglandin G/H synthase 1 (Homo sapiens, UniProt P23219); assay: Inhibition of COX1-mediated 12-HHT production in human platelet after 5 mins by HPLC analysis
Sequence of Prostaglandin G/H synthase 1 (P23219 whole entry): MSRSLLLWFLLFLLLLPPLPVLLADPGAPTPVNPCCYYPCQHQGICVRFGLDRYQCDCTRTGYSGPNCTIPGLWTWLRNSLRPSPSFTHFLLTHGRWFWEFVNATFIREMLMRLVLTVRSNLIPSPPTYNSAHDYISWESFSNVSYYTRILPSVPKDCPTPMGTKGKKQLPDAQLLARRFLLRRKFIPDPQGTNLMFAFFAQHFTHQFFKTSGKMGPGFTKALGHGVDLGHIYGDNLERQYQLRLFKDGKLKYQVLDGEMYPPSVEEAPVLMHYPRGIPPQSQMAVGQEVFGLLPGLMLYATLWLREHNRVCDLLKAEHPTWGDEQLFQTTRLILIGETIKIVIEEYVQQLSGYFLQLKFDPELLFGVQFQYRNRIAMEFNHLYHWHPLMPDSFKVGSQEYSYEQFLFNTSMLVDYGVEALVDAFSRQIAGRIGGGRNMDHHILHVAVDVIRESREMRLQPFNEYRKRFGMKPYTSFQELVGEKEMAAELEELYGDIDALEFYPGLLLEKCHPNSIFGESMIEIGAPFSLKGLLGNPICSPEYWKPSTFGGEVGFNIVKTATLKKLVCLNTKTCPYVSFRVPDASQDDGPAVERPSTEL
How it was run: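 Washed human platelets, 10^8/mL in PBS with 1 mM CaCl2, preincubated with compound 4 min at 4 °C then 1 min at 37 °C. 5 µM AA added for 5 min at 37 °C. Methanol/HCl stop, PGB1 added, 12-HHT by HPLC. Residual activity at 10 µM. IC50 by interpolation from 4–5 concentrations.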

Row | SMILES | Activity [1] | IC50 [2] | Activity [3] | IC50 [4]
1 | CCOC(=O)C1CCN(C(=O)CCc2cc(-c3ccc(C)cc3)n(-c3ccccc3)n2)CC1 | 6.7% | > 10 µM | 86.3% | > 10000 nM
2 | Cc1ccc(-c2cc(CCC(=O)Oc3ccc(C(C)C)cc3)nn2-c2ccc(Cl)nn2)cc1 | 46.4% | > 10 µM | 99.9% | > 10000 nM
3 | CC(C)(C)c1ccc(CN2CCN(C(=O)CCc3cc(-c4ccc(F)cc4)n(-c4ccc(Cl)nn4)n3)CC2)cc1 | 23.4% | > 10 µM | 84.2% | > 10000 nM
4 | Cc1ccc(-c2cc(CCC(=O)Oc3ccc(C(C)C)cc3)nn2-c2ccc3ccccc3n2)cc1 | 65.4% | > 10 µM | 97% | 14 nM
5 | Cc1ccc(-c2cc(CCC(=O)Oc3ccc(C(C)C)cc3)nn2-c2ccccc2)cc1 | 20.4% | > 10 µM | 111% | 300 nM

Continued, values first:

Row | Activity [1] | IC50 [2] | Activity [3] | IC50 [4] | SMILES
6 | 13.5% | > 10 µM | 97% | 2500 nM | Cc1ccc(-c2cc(CCC(=O)N3CCN(Cc4ccc(C(C)(C)C)cc4)CC3)nn2-c2ccccc2)cc1
7 | 62% | > 10 µM | 78.6% | > 10000 nM | CCOC(=O)C1CCN(C(=O)CCc2cc(-c3ccc(C(F)(F)F)cc3)n(-c3ccc(Cl)nn3)n2)CC1
8 | 25.8% | > 10 µM | 66.3% | 900 nM | CCOC(=O)C1CCN(C(=O)CCc2cc(-c3ccc(C)cc3)n(-c3ccc4ccccc4n3)n2)CC1
9 | 16.4% | > 10 µM | 79% | 41 nM | Cc1ccc(-c2cc(CCC(=O)N3CCN(Cc4ccc(C(C)(C)C)cc4)CC3)nn2-c2ccc3ccccc3n2)cc1
